Test results taken from ChEMBL document CHEMBL4020756, “Discovery of novel substituted benzo-anellated 4-benzylamino pyrrolopyrimidines as dual EGFR and VEGFR2 inhibitors” (Bioorg Med Chem Lett, 2017).

Columns and labels:
[1] = molecular target: Epidermal growth factor receptor (Homo sapiens, UniProt P00533); experiment: Inhibition of EGFR (unknown origin) using poly(Glu,Tyr)4:1 as substrate in presence of [gamma-33P]-ATP after 60 mins by scintillation counting analysis
[2] = molecular target: Vascular endothelial growth factor receptor 2 (Homo sapiens, UniProt P35968); experiment: Inhibition of VEGFR2 (unknown origin) using poly(Glu,Tyr)4:1 as substrate in presence of [gamma-33P]-ATP after 60 mins by scintillation counting analysis
In short: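 Radiometric ATP-competition assay at 30 °C for 60 min. Kinase was 20 ng/50 µL with Poly(Glu,Tyr)4:1 substrate at 125 ng/50 µL. Buffer was 70 mM HEPES-NaOH pH 7.5 with 3 mM MgCl2, 3 mM MnCl2, 3 µM orthovanadate, 1.2 mM DTT, 50 µg/mL PEG20000 and 15 µM [γ-33P]-ATP. The stop was 2% phosphoric acid, and 33Pi incorporation was counted by scintillation. Ten concentrations from 3 nM to 100 µM gave IC50.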

[3] = test system: MDA-MB-231; experiment: Growth inhibition of human MDA-MB-231 cells at 10 uM after 48 hrs by sulforhodamine assay relative to control; format: functional; details: MDA-MB-231, 48 h, read-out: GI
In short: (§1)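 Tested at a single 10 µM concentration in the NCI tumour cell panel screen. Growth inhibition was read by sulforhodamine B staining.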

[4] = test system: MDA-MB-468; experiment: Growth inhibition of human MDA-MB-468 cells at 10 uM after 48 hrs by sulforhodamine assay relative to control; format: functional; details: MDA-MB-468, 48 h, read-out: GI; in short: as §1
[5] = test system: BT-549; experiment: Growth inhibition of human BT549 cells at 10 uM after 48 hrs by sulforhodamine assay relative to control; format: functional; details: BT-549, 48 h, read-out: GI; in short: as §1
[6] = test system: Hs-578T; experiment: Growth inhibition of human Hs578T cells at 10 uM after 48 hrs by sulforhodamine assay relative to control; format: functional; details: read-out: GI; in short: as §1
[7] = test system: HOP-92; experiment: Growth inhibition of human HOP92 cells at 10 uM after 48 hrs by sulforhodamine assay relative to control; format: functional; details: HOP-92, 48 h, read-out: GI; in short: as §1
[8] = test system: HOP-62; experiment: Growth inhibition of human HOP62 cells at 10 uM after 48 hrs by sulforhodamine assay relative to control; format: functional; details: HOP-62, 48 h, read-out: GI; in short: as §1
[9] = test system: NCI-H460; experiment: Growth inhibition of human NCI-H460 cells at 10 uM after 48 hrs by sulforhodamine assay relative to control; format: functional; details: NCI-H460, 48 h, read-out: GI; in short: as §1
[10] = Solubility of the compound in pH 7.5 HEPES-NaOH buffer at > 100 uM; format: physicochemical
[11] = molecular target: Serine/threonine-protein kinase MARK1 (Homo sapiens, UniProt Q9P0L2); experiment: Inhibition of MARK1 (unknown origin)
In short: (§2)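 ATP-competition kinase assay run at several inhibitor concentrations. Reduced phosphorylation of the kinase substrate was measured by scintillation counting, and IC50 values were derived.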

[12] = molecular target: Death-associated protein kinase 1 (Homo sapiens, UniProt P53355); experiment: Inhibition of DAPK1 (unknown origin); in short: as §2
[13] = molecular target: Dual specificity mitogen-activated protein kinase kinase 1 (Homo sapiens, UniProt Q02750); experiment: Inhibition of MEK1 (unknown origin); in short: as §2
[14] = molecular target: Mitogen-activated protein kinase kinase kinase 2 (Homo sapiens, UniProt Q9Y2U5); experiment: Inhibition of MEKK2 (unknown origin); in short: as §2
[15] = molecular target: Protein kinase C alpha type (Homo sapiens, UniProt P17252); experiment: Inhibition of PKC alpha (unknown origin); in short: as §2
[16] = molecular target: Myotonin-protein kinase (Homo sapiens, UniProt Q09013); experiment: Inhibition of DMPK (unknown origin); in short: as §2
[17] = molecular target: Casein kinase I isoform alpha (Homo sapiens, UniProt P48729); experiment: Inhibition of CK1 alpha (unknown origin); in short: as §2
[18] = molecular target: Wee1-like protein kinase (Homo sapiens, UniProt P30291); experiment: Inhibition of Wee1 (unknown origin); in short: as §2
[19] = molecular target: Activin receptor type-1-like (Homo sapiens, UniProt P37023); experiment: Inhibition of ALK1 (unknown origin); in short: as §2
[20] = molecular target: Mitogen-activated protein kinase kinase kinase 21 (Homo sapiens, UniProt Q5TCX8); experiment: Inhibition of MLK4 (unknown origin); in short: as §2
[21] = molecular target: Interleukin-1 receptor-associated kinase 1 (Homo sapiens, UniProt P51617); experiment: Inhibition of IRAK (unknown origin); in short: as §2
[22] = molecular target: Tyrosine-protein kinase ABL1 (Homo sapiens, UniProt P00519); experiment: Inhibition of c-Abl (unknown origin); in short: as §2
[23] = molecular target: Tyrosine-protein kinase JAK2 (Homo sapiens, UniProt O60674); experiment: Inhibition of JAK2 (unknown origin); in short: as §2

Chain of Vascular endothelial growth factor receptor 2 (P35968 whole entry): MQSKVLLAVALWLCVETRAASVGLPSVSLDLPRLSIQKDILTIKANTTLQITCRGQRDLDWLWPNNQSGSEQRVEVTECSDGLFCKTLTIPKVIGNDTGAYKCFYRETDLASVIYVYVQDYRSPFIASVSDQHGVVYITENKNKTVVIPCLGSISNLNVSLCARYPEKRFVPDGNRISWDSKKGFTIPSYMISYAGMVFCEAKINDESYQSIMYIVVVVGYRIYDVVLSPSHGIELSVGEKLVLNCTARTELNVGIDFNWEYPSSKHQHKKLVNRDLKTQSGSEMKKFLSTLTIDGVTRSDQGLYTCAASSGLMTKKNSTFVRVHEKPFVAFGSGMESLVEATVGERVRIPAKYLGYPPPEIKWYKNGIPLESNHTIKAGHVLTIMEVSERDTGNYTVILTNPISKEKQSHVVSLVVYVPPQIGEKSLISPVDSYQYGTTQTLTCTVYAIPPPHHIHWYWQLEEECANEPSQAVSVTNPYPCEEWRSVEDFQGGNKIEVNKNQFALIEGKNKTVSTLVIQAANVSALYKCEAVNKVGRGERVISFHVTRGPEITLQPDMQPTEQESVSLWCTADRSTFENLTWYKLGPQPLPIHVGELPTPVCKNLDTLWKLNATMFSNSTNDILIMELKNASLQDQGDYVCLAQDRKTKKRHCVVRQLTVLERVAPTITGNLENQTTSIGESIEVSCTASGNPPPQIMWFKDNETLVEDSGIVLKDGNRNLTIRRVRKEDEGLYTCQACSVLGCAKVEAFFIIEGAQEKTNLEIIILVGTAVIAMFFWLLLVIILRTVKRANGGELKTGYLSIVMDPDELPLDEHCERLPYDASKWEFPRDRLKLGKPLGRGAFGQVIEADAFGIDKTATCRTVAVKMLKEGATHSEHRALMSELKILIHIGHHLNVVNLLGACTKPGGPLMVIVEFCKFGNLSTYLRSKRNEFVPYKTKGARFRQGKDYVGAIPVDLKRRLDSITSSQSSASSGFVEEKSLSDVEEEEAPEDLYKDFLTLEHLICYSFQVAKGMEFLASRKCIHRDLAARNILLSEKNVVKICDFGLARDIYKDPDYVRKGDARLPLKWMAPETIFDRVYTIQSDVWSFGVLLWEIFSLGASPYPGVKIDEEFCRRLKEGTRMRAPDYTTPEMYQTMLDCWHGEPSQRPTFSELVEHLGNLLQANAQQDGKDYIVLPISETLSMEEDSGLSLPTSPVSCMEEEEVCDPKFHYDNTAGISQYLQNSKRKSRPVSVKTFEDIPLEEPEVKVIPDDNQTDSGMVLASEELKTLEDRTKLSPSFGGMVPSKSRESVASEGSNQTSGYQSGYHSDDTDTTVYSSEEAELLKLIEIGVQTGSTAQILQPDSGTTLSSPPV
Chain of Epidermal growth factor receptor (P00533 whole entry): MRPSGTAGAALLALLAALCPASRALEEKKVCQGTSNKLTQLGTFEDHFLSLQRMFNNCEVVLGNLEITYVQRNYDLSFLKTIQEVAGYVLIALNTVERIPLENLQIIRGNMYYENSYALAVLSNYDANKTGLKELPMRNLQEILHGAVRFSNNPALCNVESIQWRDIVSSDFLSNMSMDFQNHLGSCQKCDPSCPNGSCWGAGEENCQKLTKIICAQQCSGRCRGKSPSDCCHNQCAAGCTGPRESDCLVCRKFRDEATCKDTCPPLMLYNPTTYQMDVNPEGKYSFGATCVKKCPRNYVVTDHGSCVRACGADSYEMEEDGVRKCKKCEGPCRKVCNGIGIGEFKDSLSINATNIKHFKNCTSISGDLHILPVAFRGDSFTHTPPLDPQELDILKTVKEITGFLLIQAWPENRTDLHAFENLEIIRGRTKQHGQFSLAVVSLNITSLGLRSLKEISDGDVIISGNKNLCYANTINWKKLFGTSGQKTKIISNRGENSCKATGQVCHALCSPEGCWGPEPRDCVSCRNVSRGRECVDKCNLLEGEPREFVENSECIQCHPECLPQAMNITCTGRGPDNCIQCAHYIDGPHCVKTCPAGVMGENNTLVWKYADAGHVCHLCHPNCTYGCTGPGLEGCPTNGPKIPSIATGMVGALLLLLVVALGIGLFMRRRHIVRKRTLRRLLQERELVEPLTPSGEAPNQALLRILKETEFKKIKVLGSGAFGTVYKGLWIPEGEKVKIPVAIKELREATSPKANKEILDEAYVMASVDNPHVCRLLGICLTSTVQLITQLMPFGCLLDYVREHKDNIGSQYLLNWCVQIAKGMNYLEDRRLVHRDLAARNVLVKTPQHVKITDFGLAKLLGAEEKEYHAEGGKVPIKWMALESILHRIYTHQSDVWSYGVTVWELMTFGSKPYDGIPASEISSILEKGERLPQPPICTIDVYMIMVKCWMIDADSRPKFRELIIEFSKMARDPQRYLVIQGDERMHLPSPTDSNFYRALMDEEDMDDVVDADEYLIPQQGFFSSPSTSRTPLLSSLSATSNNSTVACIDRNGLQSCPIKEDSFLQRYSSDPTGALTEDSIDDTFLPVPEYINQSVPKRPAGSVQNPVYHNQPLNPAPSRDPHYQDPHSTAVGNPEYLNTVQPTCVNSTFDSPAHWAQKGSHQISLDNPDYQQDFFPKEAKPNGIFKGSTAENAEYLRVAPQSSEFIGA
Chain of Tyrosine-protein kinase ABL1 (P00519 whole entry): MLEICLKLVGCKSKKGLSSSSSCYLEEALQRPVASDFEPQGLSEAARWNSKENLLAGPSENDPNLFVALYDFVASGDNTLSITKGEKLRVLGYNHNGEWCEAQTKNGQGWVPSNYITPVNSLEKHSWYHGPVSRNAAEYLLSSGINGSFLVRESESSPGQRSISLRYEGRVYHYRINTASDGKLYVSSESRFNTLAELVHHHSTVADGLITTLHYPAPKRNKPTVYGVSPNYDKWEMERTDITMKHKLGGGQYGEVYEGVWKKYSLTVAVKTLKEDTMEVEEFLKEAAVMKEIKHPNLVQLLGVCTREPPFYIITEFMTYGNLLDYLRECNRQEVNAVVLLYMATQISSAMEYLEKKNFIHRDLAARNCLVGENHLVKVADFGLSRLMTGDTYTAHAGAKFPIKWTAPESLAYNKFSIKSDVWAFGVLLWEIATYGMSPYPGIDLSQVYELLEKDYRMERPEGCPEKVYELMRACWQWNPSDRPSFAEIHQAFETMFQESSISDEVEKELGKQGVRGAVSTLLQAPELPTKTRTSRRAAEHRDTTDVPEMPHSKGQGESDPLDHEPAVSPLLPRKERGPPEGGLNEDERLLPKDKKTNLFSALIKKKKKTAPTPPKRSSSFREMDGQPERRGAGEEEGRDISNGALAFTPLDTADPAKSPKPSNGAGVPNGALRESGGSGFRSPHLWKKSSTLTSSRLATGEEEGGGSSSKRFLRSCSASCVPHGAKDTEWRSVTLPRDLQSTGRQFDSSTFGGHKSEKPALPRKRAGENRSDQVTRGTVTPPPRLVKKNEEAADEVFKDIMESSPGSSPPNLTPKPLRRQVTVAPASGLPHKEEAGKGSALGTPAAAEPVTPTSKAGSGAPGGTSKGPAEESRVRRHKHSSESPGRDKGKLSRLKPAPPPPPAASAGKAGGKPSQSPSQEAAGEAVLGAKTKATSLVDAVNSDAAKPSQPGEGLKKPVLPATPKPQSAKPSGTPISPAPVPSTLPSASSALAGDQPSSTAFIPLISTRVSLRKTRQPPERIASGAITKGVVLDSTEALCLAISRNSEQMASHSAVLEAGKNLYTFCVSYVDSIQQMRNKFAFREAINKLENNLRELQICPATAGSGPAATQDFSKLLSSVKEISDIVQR
Chain of Interleukin-1 receptor-associated kinase 1 (P51617 whole entry): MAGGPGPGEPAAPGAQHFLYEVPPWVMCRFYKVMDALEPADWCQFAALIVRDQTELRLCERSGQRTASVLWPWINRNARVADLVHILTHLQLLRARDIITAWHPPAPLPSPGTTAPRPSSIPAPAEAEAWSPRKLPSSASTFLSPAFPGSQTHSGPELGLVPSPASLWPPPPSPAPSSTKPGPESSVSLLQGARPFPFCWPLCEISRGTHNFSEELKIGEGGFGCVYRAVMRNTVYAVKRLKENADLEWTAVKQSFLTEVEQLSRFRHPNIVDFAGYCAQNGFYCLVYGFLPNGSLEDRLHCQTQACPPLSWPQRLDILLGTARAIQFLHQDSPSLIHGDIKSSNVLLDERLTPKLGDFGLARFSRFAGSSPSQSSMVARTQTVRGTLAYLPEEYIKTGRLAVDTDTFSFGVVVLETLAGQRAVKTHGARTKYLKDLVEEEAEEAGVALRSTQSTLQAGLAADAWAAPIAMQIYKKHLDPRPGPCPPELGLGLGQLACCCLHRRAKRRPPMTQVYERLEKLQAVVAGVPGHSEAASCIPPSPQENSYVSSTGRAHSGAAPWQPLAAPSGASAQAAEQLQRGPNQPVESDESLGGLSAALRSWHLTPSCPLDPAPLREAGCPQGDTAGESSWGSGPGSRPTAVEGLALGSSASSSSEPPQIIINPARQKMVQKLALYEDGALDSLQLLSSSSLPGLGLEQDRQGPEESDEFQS
Chain of Casein kinase I isoform alpha (P48729 whole entry, canonical isoform): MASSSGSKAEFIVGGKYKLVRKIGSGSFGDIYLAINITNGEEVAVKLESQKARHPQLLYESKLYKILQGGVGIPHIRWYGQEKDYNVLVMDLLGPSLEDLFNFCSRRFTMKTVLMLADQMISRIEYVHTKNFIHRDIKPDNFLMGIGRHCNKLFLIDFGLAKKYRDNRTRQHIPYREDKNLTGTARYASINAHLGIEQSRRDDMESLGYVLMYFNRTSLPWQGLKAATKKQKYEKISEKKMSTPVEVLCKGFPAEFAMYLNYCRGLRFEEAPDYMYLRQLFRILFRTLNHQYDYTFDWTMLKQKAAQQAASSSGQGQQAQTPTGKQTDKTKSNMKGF

## Nc1nc(NCCc2ccccc2)c2c(n1)[nH]c1ccc(O)cc12
[1]
  Ki: 640 nM
[2]; read-out: Ki
  Ki: 4.47 µM

## COc1cc2[nH]c3nc(N)nc(NCc4ccccc4)c3c2cc1O
[1]
  Ki: 610 nM
[2]; read-out: Ki
  Ki: 13.4 µM

## COc1ccccc1CNc1nc(N)nc2[nH]c3ccc(O)cc3c12
[1]
  Ki: 1870 nM
[2]; read-out: Ki
  Ki: 0.85 µM
[3]
  inhibition of growth at 10 µM: 73%
[4]
  inhibition of growth at 10 µM: 55%
[5]
  inhibition of growth at 10 µM: 37%
[6]
  inhibition of growth at 10 µM: 41%
[7]
  inhibition of growth at 10 µM: 66%
[8]
  inhibition of growth at 10 µM: 63%
[9]
  inhibition of growth at 10 µM: 82%

## Cc1cc2[nH]c3nc(N)nc(NCc4ccccc4)c3c2cc1O
[1]
  Ki: 640 nM
[2]; read-out: Ki
  Ki: 4.83 µM

## Cc1ccc(CNc2nc(N)nc3[nH]c4cc(C)c(O)cc4c23)cc1
[1]
  Ki: 5670 nM
[2]
  Ki: Not Active
[10]
  solubility: Soluble
[11]
  IC50: > 100 µM
[12]
  IC50: > 100 µM
[13]
  IC50: > 100 µM
[14]
  IC50: > 100 µM
[15]
  IC50: > 100 µM
[16]
  IC50: > 100 µM
[17]
  IC50: > 100 µM
[18]
  IC50: > 100 µM
[19]
  IC50: > 100 µM
[20]
  IC50: > 100 µM
[21]
  IC50: > 100 µM
[22]
  IC50: > 100 µM
[23]
  IC50: > 100 µM

## COc1ccc(CNc2nc(N)nc3[nH]c4ccc(O)cc4c23)cc1OC
[1]
  Ki: 3680 nM
[2]; read-out: Ki
  Ki: 11.1 µM

## Cc1cc2[nH]c3nc(N)nc(NCc4cccc(Cl)c4)c3c2cc1O
[1]
  Ki: 900 nM

## Nc1nc(NCc2cccc(Cl)c2)c2c(n1)[nH]c1ccc(O)cc12
[1]
  Ki: 290 nM

## COc1ccccc1CNc1nc(N)nc2[nH]c3cc(C)c(O)cc3c12
[1]
  Ki: 4030 nM
[2]; read-out: Ki
  Ki: 7.24 µM

## Nc1nc(NCc2ccccc2)c2c(n1)[nH]c1cc(Br)c(O)cc12
[1]
  Ki: 370 nM
[2]
  Ki: Not Active

## Nc1nc(NCc2ccccc2)c2c(n1)[nH]c1cc(Cl)c(O)cc12
[1]
  Ki: 270 nM
[2]
  Ki: Not Active
[3]
  inhibition of growth at 10 µM: 34%
[4]
  inhibition of growth at 10 µM: 28%
[5]
  inhibition of growth at 10 µM: 21%
[6]
  inhibition of growth at 10 µM: 16%
[7]
  inhibition of growth at 10 µM: 19%
[8]
  inhibition of growth at 10 µM: 20%
[9]
  inhibition of growth at 10 µM: 5%

## COc1cccc(CNc2nc(N)nc3[nH]c4ccc(O)cc4c23)c1
[1]
  Ki: 1260 nM
[2]; read-out: Ki
  Ki: 3.99 µM

## COc1ccc(CNc2nc(N)nc3[nH]c4cc(C)c(O)cc4c23)cc1
[1]
  Ki: 5950 nM

## COc1ccc(CNc2nc(N)nc3[nH]c4ccc(O)cc4c23)cc1
[1]
  Ki: 120 nM

## C[C@@H](Nc1nc(N)nc2[nH]c3ccc(O)cc3c12)c1ccccc1
[1]
  Ki: 910 nM
[2]; read-out: Ki
  Ki: 1.93 µM

## Nc1nc(NCc2ccccc2)c2c(n1)[nH]c1ccc(O)cc12
[1]
  Ki: 700 nM
[2]; read-out: Ki
  Ki: 2.76 µM

## C[C@H](Nc1nc(N)nc2[nH]c3ccc(O)cc3c12)c1ccccc1
[1]
  Ki: 520 nM
[2]; read-out: Ki
  Ki: 4.15 µM

## Cc1cc2[nH]c3nc(N)nc(NCc4ccc(Cl)cc4)c3c2cc1O
[1]
  Ki: 110 nM
[2]
  Ki: Not Active

## Cc1ccc(CNc2nc(N)nc3[nH]c4ccc(O)cc4c23)cc1
[1]
  Ki: 90 nM
[2]; read-out: Ki
  Ki: 3.26 µM

## Nc1nc(NCc2ccc(Cl)cc2)c2c(n1)[nH]c1ccc(O)cc12
[1]
  Ki: 80 nM
[2]; read-out: Ki
  Ki: 3.24 µM
[3]
  inhibition of growth at 10 µM: 65%
[4]
  inhibition of growth at 10 µM: 71%
[5]
  inhibition of growth at 10 µM: 24%
[6]
  inhibition of growth at 10 µM: 33%
[7]
  inhibition of growth at 10 µM: 57%
[8]
  inhibition of growth at 10 µM: 31%
[9]
  inhibition of growth at 10 µM: 25%
